Sampled rows, rich in hits. Any-hit rate of the full collection: about 1.9%.
SUMO HTRF inh: inhibitors of human SUMOylation (UBC9). HTRF SUMOylation assay, SAE1/SAE2 + UBC9, in vitro. inhibition, % at 35 µM. 290,000 compounds, 0.36% hits. AID 2006; in the data active = inhibition above about 50%, passing the limit was not always enough
Target sequence (P63279 whole entry, looked up): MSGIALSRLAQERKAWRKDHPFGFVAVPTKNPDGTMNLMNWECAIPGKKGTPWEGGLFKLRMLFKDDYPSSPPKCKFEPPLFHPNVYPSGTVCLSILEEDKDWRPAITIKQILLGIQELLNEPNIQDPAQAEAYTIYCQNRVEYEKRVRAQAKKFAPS
SUMO1 PPI mod: modulators of human SUMO1-mediated protein-protein interactions; P63165; SUMO1 binding to a labelled peptide, TR-FRET, 1 h; inhibition, % at 20 µM; 360,000 compounds, 0.33% hits; AID 602429; in the data active = inhibition above about 37%
DNMT1 block: inhibitors of human DNMT1. DNMT1 molecular beacon, Hinp1I cleavage, fluorescence. inhibition (reported as % activation of signal), % at 10 µM. 360,000 compounds, 0.83% hits. AID 588458; in the data active = inhibition above about 50%
Scp1 inh: inhibitors of human Scp-1 phosphatase | Q9GZU7 | Recombinant Scp1, phosphopeptide, malachite green phosphate absorbance | inhibition, % at 20 µM | 340,000 compounds, 0.88% hits | AID 493091;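 active = inhibition above about 50% at 20 µM, limit read from the data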;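 also: plate controls were DMSO wells with enzyme for no effect and wells lacking enzyme for full effect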
Target sequence (Q9GZU7 76-261 limits assumed): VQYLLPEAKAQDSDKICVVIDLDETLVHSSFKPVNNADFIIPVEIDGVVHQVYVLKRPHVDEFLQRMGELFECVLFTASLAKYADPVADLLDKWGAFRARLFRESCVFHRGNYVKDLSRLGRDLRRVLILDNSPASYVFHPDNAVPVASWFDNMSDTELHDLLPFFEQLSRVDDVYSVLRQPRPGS
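Times: enzyme reaction 45 min at room temperature, colour 5 min, stabilisation 30 min. Material: SCP-1 catalytic fragment, aa 76-261. Medium: Acidic Tris acetate buffer with magnesium and detergent. Signal: colorimetric free-phosphate detection, absorbance 630 nm. Read-out basis: % inhibition of SCP-1 phosphate liberation. Reagent: Phosphorylated 17-residue peptide substrate.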
LMPTP block: blocks human LMPTP phosphatase; P24666; inhibition, % at 20 µM; recombinant LMPTP-A, OMFP fluorogenic substrate, fluorescence intensity; 360,000 compounds, 0.22% hits;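 active = compounds that cut the enzyme signal by at least half of the control window in the single-dose screen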;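 also: plate controls were DMSO wells with enzyme plus substrate for no effect and substrate without enzyme for full effect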
Target sequence (P24666 whole entry, looked up): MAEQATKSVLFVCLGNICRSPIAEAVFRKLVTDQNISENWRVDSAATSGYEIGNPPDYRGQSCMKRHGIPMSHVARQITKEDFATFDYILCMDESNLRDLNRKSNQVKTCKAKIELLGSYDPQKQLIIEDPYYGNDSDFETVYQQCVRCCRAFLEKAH
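Assay system: LMPTP-A, protein tyrosine phosphatase of low molecular weight / Medium: pH 6.0 Bis-Tris buffer with DTT and Triton X-100 / Schedule: 50 min enzyme reaction at room temperature, protected from light / Measured by: endpoint fluorescence intensity from OMFP dephosphorylation / Read-out basis: % inhibition relative to no-enzyme and uninhibited control wells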
STEP block: blocks human striatal-enriched tyrosine phosphatase | recombinant STEP, OMFP fluorogenic substrate, fluorescence | inhibition, % at 20 µM | 360,000 compounds, 0.25% hits | AID 588621;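 active = inhibition at 20 µM, scaled per plate between control wells, above about 37%, limit read from the data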;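 also: 0% = DMSO with enzyme and substrate and 100% = substrate only without enzyme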
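Assay system: isolated STEP enzyme / Timing: 20 min at room temperature, dark / Doses: 20 µM, 1% DMSO / Technique: fluorescence intensity, excitation 480 nm, emission 540 nm / Reagent: fluorogenic phosphatase substrate OMFP at 25 µM final / Measure: percent inhibition scaled to no-enzyme and uninhibited-enzyme controls, plate-pattern corrected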
Scp-1 conf: confirmation of human Scp-1 phosphatase inhibitors; AID 540281; shares compounds with Scp1 inh; recombinant SCP-1 catalytic domain, phosphate release, malachite green absorbance; 2,500 compounds, 61% hits; inhibition, % at 20 µM;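 also: plate controls were DMSO with enzyme for no effect and buffer wells lacking enzyme for full effect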
Scp-1 MG ctr: counter-screen for Scp-1 inhibitors: colorimetric interference | shares compounds with Scp1 inh | Colorimetric interference counterscreen, malachite green absorbance 630 nm | apparent inhibition (interference), % at 20 µM | 2,500 tested, under 10 active | AID 540313;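 also: compounds added after enzyme reaction finished so only phosphate colour detection is probed; plate controls were DMSO wells with completed Scp-1 reaction for no effect and substrate wells lacking enzyme for full effect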
Scp1 DSF: validation of human Scp-1 inhibitors by thermal shift binding; 1,500 compounds, 25% hits; shares compounds with Scp1 inh; thermal shift relative to vanadate control, % at 40 µM; Recombinant SCP1, Sypro Orange thermal shift Tm;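 active = substances whose mean melting-temperature shift, as a percentage of the reference inhibitor's shift, reaches about 5.3%, limit read from the data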;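 also: 0% = Tm of DMSO wells and 100% = Tm with sodium orthovanadate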
DNMT1 confirm: DNMT1 inhibition confirmation, single concentration. DNMT1 molecular beacon HinP1I cleavage, fluorescence. 2,300 compounds, 8% hits. inhibition, % at 10 µM. shares compounds with DNMT1 block. AID 602385;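 active = average inhibition of at least 30% in the single-concentration confirmation test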
DNMT1 interf: beacon fluorescence artifact counter-screen; 2,300 compounds, 1% hits; activation (fluorescence interference), % at 10 µM; AID 602387; shares compounds with DNMT1 block; DNMT1 molecular beacon spectral interference counterscreen, fluorescence 485/520;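 active = activation of at least 30% at 10 µM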;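 also: DNMT1 catalytic domain with a HinP1I cleavage step and a FAM/dabcyl DNA beacon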
STEP conf: STEP (human) phosphatase inhibition, single concentration confirmation. shares compounds with STEP block. recombinant STEP, OMFP fluorogenic substrate, fluorescence. inhibition, % at 20 µM. 520 compounds, 32% hits. AID 623866; call rule not given here;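 also: 0% = enzyme with substrate plus DMSO and 100% = substrate without enzyme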
Active calls of the source: *; / = no result shown.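 The calls were made as follows, unless noted: active = inhibition of at least 30% at 20 µM; inactive = the rest.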

SMILES	SUMO HTRF inh	SUMO1 PPI mod	DNMT1 block	Scp1 inh	LMPTP block	STEP block	Scp-1 conf	Scp-1 MG ctr	Scp1 DSF	STEP conf	others
O=C(N/N=C/C=C/c1ccccc1)c1cc2c(ccc3ccccc32)o1	34	-1	94*	102*	63*	66*	81*	-7	-22	21	DNMT1 confirm=6;DNMT1 interf=2
CC1C=CC(C)C(C(=O)c2ccccc2)C1C(=O)c1ccccc1 (stereo not drawn)	/	8	6	/	2	3	/	/	/	/
O=C(Nc1ccc2oc(-c3ccccc3F)nc2c1)c1ccc([N+](=O)[O-])o1	48	98*	108*	101*	90*	99*	95*	-7	-6	16	DNMT1 confirm=6;DNMT1 interf=-5
O=C(N/N=C/c1ccc(Br)cc1)c1ccc(Br)o1	4	-5	6	100*	12	47*	82*	-17	-9	71*
CCCc1c(C(=O)N/N=C/C(C)=C/c2ccccc2)nnn1-c1nonc1N	14	-2	6	-6	1	1	/	/	/	/
O=C(Nc1nc2ccsc2c(=O)s1)c1ccc(Cl)cc1	-2	-31	24	103*	54*	96*	72*	-10	5	0
COc1ccccc1OCCSc1nc2ccccc2n1CCC(=O)O	4	9	10	9	-1	-1	/	/	/	/
CCN1/C(=C/C=C/C=C/c2sc3ccccc3[n+]2CC)Sc2ccccc21	7	/	/	/	/	/	/	/	/	/
Cc1ccc(CN2C(=O)N/C(=C\c3ccc(-c4ccc(C(=O)O)cc4C)o3)C2=O)cc1	39	21	126*	71*	4	10	/	/	/	/	DNMT1 confirm=10;DNMT1 interf=-3
Cc1ccc(-c2c(NCCc3ccccc3)c(=O)c2=O)cc1	9	5	10	89*	26	57*	59*	-10	-9	9
COc1ccc(-c2csc(NC(=O)CSc3nc(C)cs3)n2)cc1	/	4	-5	-14	-3	2	/	/	/	/
COc1ccccc1NC(=O)NCCN1CCNC1=O	13	0	-1	-10	0	1	-10	-14	/	/
CC(C(=O)N1CCN(Cc2ccc3c(c2)OCO3)CC1)c1ccc([N+](=O)[O-])cc1 (stereo not drawn)	8	-13	0	-3	-1	-1	/	/	/	/
COCCCNC1=C(Cl)C(=O)c2ccccc2C1=O	20	-44	-24	17	2	4	/	/	/	/
O=C(Cn1cnc2c(nnn2-c2ccccc2)c1=O)NCc1ccc(F)cc1	28	17	30	101*	34	77*	96*	3	-2	26
CC(=O)Nc1cc(-c2cccc(NS(C)(=O)=O)c2)cn2c(-c3cccc(C(F)(F)F)c3)cnc12	/	2	-6	/	4	-1	/	/	/	/
S=C(N/N=C/c1ccco1)NC1CC2CCC1C2 (stereo not drawn)	7	-2	18	49	10	11	/	/	/	/
CCN(C(=O)CSc1nc2ccc(OC)cc2[nH]1)c1c(N)n(Cc2ccccc2)c(=O)[nH]c1=O	/	2	1	-6	0	1	/	/	/	/
